In ChEMBL document CHEMBL1926542, “Synthesis and in vitro antiproliferative evaluation of pyrimido[5,4-c]quinoline-4-(3H)-one derivatives” (Eur J Med Chem, 2012):

Assays:
Format in all cases: functional, cell-based
[1] = Antiproliferative activity against human CNE2 cells after 72 hrs by MTT assay; settings: CNE-2, 72 h
Procedure, shortened: (§1)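 Cells in 10% fetal calf serum, RPMI 1640 for all lines except MCF-7 (DMEM). Log-phase cells seeded at 2×10⁴ cells/ml, 37 °C, 5% CO₂. Compounds added after 24 h, then 72 h at 37 °C. MTT (5 mg/ml saline stock) for 3 h, formazan dissolved in DMSO, A570 read (ref 655 nm). IC₅₀ from dose-response curves. Mean of three independent experiments.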

[2] = Antiproliferative activity against human GLC82 cells after 72 hrs by MTT assay; settings: GLC82, 72 h; procedure, shortened: as §1
[3] = system: MGC-803; assay: Antiproliferative activity against human MGC803 cells after 72 hrs by MTT assay; settings: MGC-803, 72 h; procedure, shortened: as §1
[4] = system: KB; assay: Antiproliferative activity against human KB cells after 72 hrs by MTT assay; procedure, shortened: as §1
[5] = system: MDA-MB-453; assay: Antiproliferative activity against human MDA-MB-453 cells after 72 hrs by MTT assay; settings: MDA-MB-453, 72 h; procedure, shortened: as §1
[6] = system: MCF7; assay: Antiproliferative activity against human MCF7 cells after 72 hrs by MTT assay; settings: MCF7, 72 h; procedure, shortened: as §1

Row | Structure (SMILES) | IC50 [1] [µM] | IC50 [2] [µM] | IC50 [3] [µM] | IC50 [4] [µM] | IC50 [5] [µM] | IC50 [6] [µM]
1 | CCn1cnc2c(c(C)nc3ccccc32)c1=O | > 50 | > 50 | > 50 | > 50 | > 50 | > 50
2 | Cc1nc2ccccc2c2ncn(CCN)c(=O)c12 | > 50 | > 50 | 39.9 | 39.8 | 45.7 | 43.5
3 | Cc1nc2ccccc2c2ncn(C(C)C)c(=O)c12 | > 50 | > 50 | > 50 | > 50 | > 50 | > 50
4 | Cc1cc(Oc2nc3c(c(C)nc4ccccc43)c(=O)n2-c2ccc(F)cc2)ccc1Cl | > 50 | > 50 | 41.4 | > 50 | > 50 | > 50
5 | Cc1nc2ccccc2c2ncn(CC(C)C)c(=O)c12 | > 50 | > 50 | > 50 | > 50 | > 50 | > 50
6 | Cc1nc2ccccc2c2nc(NC(C)(C)C)n(-c3ccccc3)c(=O)c12 | > 50 | > 50 | > 50 | > 50 | > 50 | > 50
7 | COc1ccccc1Oc1nc2c(c(C)nc3ccccc32)c(=O)n1-c1ccccc1 | > 50 | > 50 | > 50 | > 50 | > 50 | 35.5
8 | Cc1nc2ccccc2c2nc(Oc3ccc([N+](=O)[O-])cc3Cl)n(-c3ccc(Cl)cc3)c(=O)c12 | 13.8 | 7.88 | 4.8 | 4.9 | 18.2 | 10.1
9 | Cc1nc2ccccc2c2nc(Oc3cccc4ccccc34)n(-c3ccc(Cl)cc3)c(=O)c12 | 47 | 42.1 | 18.5 | 33.9 | > 50 | 37.9
10 | CCCn1cnc2c(c(C)nc3ccccc32)c1=O | > 50 | > 50 | > 50 | > 50 | > 50 | > 50
11 | Cc1nc2ccccc2c2ncn(CCc3ccccc3)c(=O)c12 | > 50 | 35.2 | > 50 | > 50 | 49.5 | > 50
12 | COc1ccccc1Oc1nc2c(c(C)nc3ccccc32)c(=O)n1-c1ccc(Cl)cc1 | > 50 | > 50 | > 50 | 39.2 | 49.7 | 34
13 | Cc1nc2ccccc2c2nc(Nc3ccccc3)n(N)c(=O)c12 | > 50 | > 50 | 14.7 | 30.3 | > 50 | > 50
